Laboratory results taken from ChEMBL document CHEMBL1126560, “Endothelin-1 analogues substituted at both position 18 and 19: highly potent endothelin antagonists with no selectivity for either receptor subtype ETA or ETB” (J Med Chem, 1993).

Each compound was assayed against T1, Endothelin-1 receptor (Sus scrofa) (UniProt Q29010) (assay: Endothelin A receptor agonist activity as maximum vasoconstriction in porcine coronary artery).
T1 sequence (whole entry): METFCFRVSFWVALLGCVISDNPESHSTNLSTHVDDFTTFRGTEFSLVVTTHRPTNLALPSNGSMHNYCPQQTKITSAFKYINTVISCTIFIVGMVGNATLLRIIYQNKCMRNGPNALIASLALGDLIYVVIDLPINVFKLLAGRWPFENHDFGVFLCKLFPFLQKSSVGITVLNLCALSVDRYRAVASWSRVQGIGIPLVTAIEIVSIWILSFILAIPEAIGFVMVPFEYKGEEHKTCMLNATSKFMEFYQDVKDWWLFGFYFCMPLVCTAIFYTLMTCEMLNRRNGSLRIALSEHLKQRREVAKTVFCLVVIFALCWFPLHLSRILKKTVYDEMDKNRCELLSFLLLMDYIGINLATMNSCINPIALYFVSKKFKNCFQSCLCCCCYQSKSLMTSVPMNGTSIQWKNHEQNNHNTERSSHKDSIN
Assay type: functional, tissue-based
Procedure, shortened: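 Porcine right coronary artery, endothelium-denuded helical strips in Krebs-Henseleit, 37 °C, isometric tension. Compound applied cumulatively, up to 1 μM. Maximal contraction expressed as % of 60 mM KCl-induced tension; n in parentheses.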
`CCC[C@H](NC(=O)[C@@H](NC(=O)[C@H](CC(C)C)NC(=O)[C@H](Cc1c[nH]cn1)NC(=O)[C@@H]1CSSC[C@@H](N)C(=O)N[C@@H](CO)C(=O)N[C@@H]2CSSC[C@@H](NC(=O)[C@H](CCC(=O)O)NC(=O)[C@@H](CCCCN)NC(=O)[C@H](CC(=O)O)NC(=O)[C@@H](CCSC)NC(=O)[C@H](CC(C)C)NC(=O)[C@@H](CO)NC(=O)[C@H](CO)NC2=O)C(=O)N[C@@H](C(C)C)C(=O)N[C@H](Cc2ccc(O)cc2)C(=O)N[C@@H](Cc2ccccc2)C(=O)N1)[C@@H](C)O)C(=O)N[C@H](C(=O)N[C@@H](Cc1c[nH]c2ccccc12)C(=O)O)[C@@H](C)CC` was tested, and the Max vasoconstriction was 112. With `CC[C@H](C)[C@H](NC(=O)[C@H](CC(C)C)NC(=O)[C@H](CC(=O)O)NC(=O)[C@H](CC(C)C)NC(=O)[C@H](Cc1c[nH]cn1)NC(=O)[C@@H]1CSSC[C@@H](N)C(=O)N[C@@H](CO)C(=O)N[C@@H]2CSSC[C@@H](NC(=O)[C@H](CCC(=O)O)NC(=O)[C@@H](CCCCN)NC(=O)[C@H](CC(=O)O)NC(=O)[C@@H](CCSC)NC(=O)[C@H](CC(C)C)NC(=O)[C@@H](CO)NC(=O)[C@H](CO)NC2=O)C(=O)N[C@@H](C(C)C)C(=O)N[C@H](Cc2ccc(O)cc2)C(=O)N[C@@H](Cc2ccccc2)C(=O)N1)C(=O)N[C@@H](Cc1c[nH]c2ccccc12)C(=O)O` the Max vasoconstriction was 73. `CC[C@H](C)[C@H](NC(=O)[C@H](CC(=O)O)NC(=O)[C@H](CC(C)C)NC(=O)[C@H](Cc1c[nH]cn1)NC(=O)[C@@H]1CSSC[C@@H](N)C(=O)N[C@H](CO)C(=O)N[C@H]2CSSC[C@@H](NC(=O)[C@H](CCC(=O)O)NC(=O)[C@H](CCCCN)NC(=O)[C@@H](CC(=O)O)NC(=O)[C@H](CCSC)NC(=O)[C@@H](CC(C)C)NC(=O)[C@H](CO)NC(=O)[C@@H](CO)NC2=O)C(=O)N[C@@H](C(C)C)C(=O)N[C@H](Cc2ccc(O)cc2)C(=O)N[C@@H](Cc2ccccc2)C(=O)N1)C(=O)N[C@H](C(=O)N[C@@H](Cc1c[nH]c2ccccc12)C(=O)O)[C@@H](C)CC` showed a Max vasoconstriction of 120. In the case of `CC[C@H](C)[C@H](NC(=O)[C@H](CC(=O)O)NC(=O)[C@H](CC(C)C)NC(=O)[C@H](Cc1c[nH]cn1)NC(=O)[C@@H]1CSSC[C@@H](NC(=O)[C@H](CCC(=O)O)NC(=O)[C@@H](CCCCN)NC(=O)[C@H](CC(=O)O)NC(=O)[C@@H](CCSC)NC(=O)[C@H](CC(C)C)NC(=O)[C@@H](CO)NC(=O)[C@H](CO)NC(=O)[C@H]2CSSC[C@@H](N)C(=O)N[C@@H](CO)C(=O)N2)C(=O)N[C@@H](C(C)C)C(=O)N[C@H](Cc2ccc(O)cc2)C(=O)N[C@@H](Cc2ccccc2)C(=O)N1)C(=O)N[C@H](C(=O)N[C@@H](Cc1c[nH]c2ccccc12)C(=O)O)[C@@H](C)CC`, the Max vasoconstriction is reported as > 80. For `CC[C@H](C)[C@H](NC(=O)[C@@H](NC(=O)[C@@H](NC(=O)[C@H](CC(C)C)NC(=O)[C@H](Cc1c[nH]cn1)NC(=O)[C@@H]1CSSC[C@@H](N)C(=O)N[C@@H](CO)C(=O)N[C@@H]2CSSC[C@@H](NC(=O)[C@H](CCC(=O)O)NC(=O)[C@@H](CCCCN)NC(=O)[C@H](CC(=O)O)NC(=O)[C@@H](CCSC)NC(=O)[C@H](CC(C)C)NC(=O)[C@@H](CO)NC(=O)[C@H](CO)NC2=O)C(=O)N[C@@H](C(C)C)C(=O)N[C@H](Cc2ccc(O)cc2)C(=O)N[C@@H](Cc2ccccc2)C(=O)N1)[C@@H](C)O)C(C)C)C(=O)N[C@@H](Cc1c[nH]c2ccccc12)C(=O)O`, the Max vasoconstriction was 128. `CC[C@H](C)[C@H](NC(=O)[C@H](CC(C)C)NC(=O)[C@H](CC(C)C)NC(=O)[C@H](Cc1c[nH]cn1)NC(=O)[C@@H]1CSSC[C@@H](N)C(=O)N[C@@H](CO)C(=O)N[C@@H]2CSSC[C@@H](NC(=O)[C@H](CCC(=O)O)NC(=O)[C@@H](CCCCN)NC(=O)[C@H](CC(=O)O)NC(=O)[C@@H](CCSC)NC(=O)[C@H](CC(C)C)NC(=O)[C@@H](CO)NC(=O)[C@H](CO)NC2=O)C(=O)N[C@@H](C(C)C)C(=O)N[C@H](Cc2ccc(O)cc2)C(=O)N[C@@H](Cc2ccccc2)C(=O)N1)C(=O)N[C@H](C(=O)N[C@@H](Cc1c[nH]c2ccccc12)C(=O)O)[C@@H](C)CC` was tested, and the Max vasoconstriction was 0. Work on `CC[C@H](C)[C@H](NC(=O)[C@H](CC(C)(C)C)NC(=O)[C@@H](NC(=O)[C@H](CC(C)C)NC(=O)[C@H](Cc1c[nH]cn1)NC(=O)[C@@H]1CSSC[C@@H](N)C(=O)N[C@@H](CO)C(=O)N[C@@H]2CSSC[C@@H](NC(=O)[C@H](CCC(=O)O)NC(=O)[C@@H](CCCCN)NC(=O)[C@H](CC(=O)O)NC(=O)[C@@H](CCSC)NC(=O)[C@H](CC(C)C)NC(=O)[C@@H](CO)NC(=O)[C@H](CO)NC2=O)C(=O)N[C@@H](C(C)C)C(=O)N[C@H](Cc2ccc(O)cc2)C(=O)N[C@@H](Cc2ccccc2)C(=O)N1)[C@@H](C)O)C(=O)N[C@@H](Cc1c[nH]c2ccccc12)C(=O)O` yielded a Max vasoconstriction of 0. With `CC[C@H](C)[C@H](NC(=O)[C@@H](NC(=O)[C@H](CC(C)C)NC(=O)[C@H](Cc1c[nH]cn1)NC(=O)[C@@H]1CSSC[C@@H](N)C(=O)N[C@@H](CO)C(=O)N[C@@H]2CSSC[C@@H](NC(=O)[C@H](CCC(=O)O)NC(=O)[C@@H](CCCCN)NC(=O)[C@H](CC(=O)O)NC(=O)[C@@H](CCSC)NC(=O)[C@H](CC(C)C)NC(=O)[C@@H](CO)NC(=O)[C@H](CO)NC2=O)C(=O)N[C@@H](C(C)C)C(=O)N[C@H](Cc2ccc(O)cc2)C(=O)N[C@@H](Cc2ccccc2)C(=O)N1)[C@@H](C)O)C(=O)N[C@H](C(=O)N[C@@H](Cc1c[nH]c2ccccc12)C(=O)O)[C@@H](C)CC` the Max vasoconstriction was 76.

What follows are compounds tested against T2, Endothelin-1 receptor (Sus scrofa, UniProt Q29010) (assay: Tested for the competitive binding versus [125I]- ET-1 determined in porcine cardiac ventricular membrane for Endothelin A receptor).
T2 sequence (Q29010 whole entry): T1 sequence (whole entry)
Procedure, shortened: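 Membranes (porcine cardiac ventricle at 12 μg/mL for ETA; bovine cerebrum at 150 μg/mL for ETB) in pH 7.2 Tris/EGTA/Mg acetate/0.1% BSA buffer with protease inhibitors. Incubated with 100 pM [125I]ET-1 and varied compound for 1 h at 25 °C, then filtered and counted by gamma counter. IC50 given as mean ± SEM of ≥3 determinations.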
For `CC[C@H](C)[C@H](NC(=O)[C@@H](NC(=O)[C@@H](NC(=O)[C@H](CC(C)C)NC(=O)[C@H](Cc1c[nH]cn1)NC(=O)[C@@H]1CSSC[C@H](N)C(=O)N[C@@H](CO)C(=O)N[C@H]2CSSC[C@H](NC(=O)[C@H](CCC(=O)O)NC(=O)[C@H](CCCCN)NC(=O)[C@H](CC(=O)O)NC(=O)[C@H](CCSC)NC(=O)[C@H](CC(C)C)NC(=O)[C@H](CO)NC(=O)[C@H](CO)NC2=O)C(=O)N[C@@H](C(C)C)C(=O)N[C@@H](Cc2ccc(O)cc2)C(=O)N[C@@H](Cc2ccccc2)C(=O)N1)[C@@H](C)O)C(C)C)C(=O)N[C@@H](Cc1c[nH]c2ccccc12)C(=O)O`, the IC50 was 180 pM. `CCC[C@H](NC(=O)[C@@H](NC(=O)[C@H](CC(C)C)NC(=O)[C@H](Cc1cnc[nH]1)NC(=O)[C@@H]1CSSC[C@H](N)C(=O)N[C@@H](CO)C(=O)N[C@H]2CSSC[C@H](NC(=O)[C@H](CCC(=O)O)NC(=O)[C@H](CCCCN)NC(=O)[C@H](CC(=O)O)NC(=O)[C@H](CCSC)NC(=O)[C@H](CC(C)C)NC(=O)[C@H](CO)NC(=O)[C@H](CO)NC2=O)C(=O)N[C@@H](C(C)C)C(=O)N[C@@H](Cc2ccc(O)cc2)C(=O)N[C@@H](Cc2ccccc2)C(=O)N1)[C@@H](C)O)C(=O)N[C@H](C(=O)N[C@@H](Cc1c[nH]c2ccccc12)C(=O)O)[C@@H](C)CC` was tested, and the IC50 was 200 pM.
